ChEMBL document CHEMBL2375313, “Synthesis, in vitro antitumor evaluation and DNA-binding study of novel tetrahydroquinolines and some derived tricyclic and tetracyclic ring systems” (Eur J Med Chem, 2013)
In brackets after ≈: the same amount, converted by molar mass. Activity calls are given as the source filed them. The rule behind the calls is not given here.

How the values were obtained:
HOP-92 = assay: Cytotoxicity against human HOP92 cells assessed as growth inhibition at 10 uM after 48 hrs by sulphorhodamine B assay; type: functional; settings: HOP-92, 48 h, read-out: GI
Summary of the method: (§1)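 NCI-60 one-dose screen per the NCI Drug Evaluation Branch protocol. Cells given a single 10 µM concentration with 48 h continuous exposure. Growth estimated by sulphorhodamine B protein assay. Result expressed as percentage growth inhibition relative to untreated growth.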

NCI-H23 = assay: Cytotoxicity against human NCI-H23 cells assessed as growth inhibition at 10 uM after 48 hrs by sulphorhodamine B assay; type: functional; settings: NCI-H23, 48 h, read-out: GI; summary of the method: as §1
[1] = Cytotoxicity against human EKVX cells assessed as growth inhibition at 10 uM after 48 hrs by sulphorhodamine B assay; type: functional; settings: read-out: GI; summary of the method: as §1
A549 = assay: Cytotoxicity against human A549 cells assessed as growth inhibition at 10 uM after 48 hrs by sulphorhodamine B assay; type: functional; settings: A549, 48 h, read-out: GI; summary of the method: as §1
[2] = Displacement of methyl green from DNA (unknown origin) after 24 hrs
Summary of the method: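 DNA-methyl green complex was stirred in 0.05 M Tris-HCl pH 7.5 with 7.5 mmol MgSO4 at 37 °C for 24 h. Compound was dried down from EtOH in tubes and the DNA-methyl green solution added. A630 was read initially and after 24 h dark incubation at room temperature, corrected and normalized to untreated complex. IC50 is the concentration giving a 50% absorbance decrease; mean ± SD, n = 6.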

[3] = Binding affinity to DNA (unknown origin) at 5 mg/mL by RP-TLC plate analysis
Summary of the method: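 Reversed-phase C18 TLC plates pre-developed in methanol/water 8:2. Compound spotted at origin (5 mg/mL in methanol), then DNA (1 mg/mL in water/methanol 8:2) applied at the same spot. Plates developed in the same eluent; DNA located by anisaldehyde spray (blue). Ethidium bromide as positive control.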

NCI/ADR-RES = assay: Cytotoxicity against human NCI/ADR-RES cells assessed as growth inhibition at 10 uM after 48 hrs by sulphorhodamine B assay; type: functional; settings: read-out: GI; summary of the method: as §1
SNB-75 = assay: Cytotoxicity against human SNB75 cells assessed as growth inhibition at 10 uM after 48 hrs by sulphorhodamine B assay; type: functional; settings: SNB-75, 48 h, read-out: GI; summary of the method: as §1
U-251 = assay: Cytotoxicity against human U251 cells assessed as growth inhibition at 10 uM after 48 hrs by sulphorhodamine B assay; type: functional; settings: U-251, 48 h, read-out: GI; summary of the method: as §1
SNB-19 = assay: Cytotoxicity against human SNB19 cells assessed as growth inhibition at 10 uM after 48 hrs by sulphorhodamine B assay; type: functional; settings: SNB-19, 48 h, read-out: GI; summary of the method: as §1
SF-295 = assay: Cytotoxicity against human SF295 cells assessed as growth inhibition at 10 uM after 48 hrs by sulphorhodamine B assay; type: functional; settings: SF-295, 48 h, read-out: GI; summary of the method: as §1
DU-145 = assay: Cytotoxicity against human DU145 cells assessed as growth inhibition at 10 uM after 48 hrs by sulphorhodamine B assay; type: functional; settings: DU-145, 48 h, read-out: GI; summary of the method: as §1
SF-268 = assay: Cytotoxicity against human SF268 cells assessed as growth inhibition at 10 uM after 48 hrs by sulphorhodamine B assay; type: functional; settings: SF-268, 48 h, read-out: GI; summary of the method: as §1
PC-3 = assay: Cytotoxicity against human PC3 cells assessed as growth inhibition at 10 uM after 48 hrs by sulphorhodamine B assay; type: functional; settings: PC-3, 48 h, read-out: GI; summary of the method: as §1
UACC-62 = assay: Cytotoxicity against human UACC62 cells assessed as growth inhibition at 10 uM after 48 hrs by sulphorhodamine B assay; type: functional; settings: UACC-62, 48 h, read-out: GI; summary of the method: as §1
SK-MEL-2 = assay: Cytotoxicity against human SK-MEL-2 cells assessed as growth inhibition at 10 uM after 48 hrs by sulphorhodamine B assay; type: functional; settings: SK-MEL-2, 48 h, read-out: GI; summary of the method: as §1
SK-MEL-5 = assay: Cytotoxicity against human SK-MEL-5 cells assessed as growth inhibition at 10 uM after 48 hrs by sulphorhodamine B assay; type: functional; settings: SK-MEL-5, 48 h, read-out: GI; summary of the method: as §1
M14 = assay: Cytotoxicity against human M14 cells assessed as growth inhibition at 10 uM after 48 hrs by sulphorhodamine B assay; type: functional; settings: M14, 48 h, read-out: GI; summary of the method: as §1
LOX IMVI = assay: Cytotoxicity against human LOXIMVI cells assessed as growth inhibition at 10 uM after 48 hrs by sulphorhodamine B assay; type: functional; settings: read-out: GI; summary of the method: as §1
UO-31 = assay: Cytotoxicity against human UO31 cells assessed as growth inhibition at 10 uM after 48 hrs by sulphorhodamine B assay; type: functional; settings: UO-31, 48 h, read-out: GI; summary of the method: as §1
CAKI-1 = assay: Cytotoxicity against human Caki1 cells assessed as growth inhibition at 10 uM after 48 hrs by sulphorhodamine B assay; type: functional; settings: CAKI-1, 48 h, read-out: GI; summary of the method: as §1
RXF 393 = assay: Cytotoxicity against human RXF393 cells assessed as growth inhibition at 10 uM after 48 hrs by sulphorhodamine B assay; type: functional; settings: RXF 393, 48 h, read-out: GI; summary of the method: as §1
ACHN = assay: Cytotoxicity against human ACHN cells assessed as growth inhibition at 10 uM after 48 hrs by sulphorhodamine B assay; type: functional; settings: read-out: GI; summary of the method: as §1
SR = assay: Cytotoxicity against human SR cells assessed as growth inhibition at 10 uM after 48 hrs by sulphorhodamine B assay; type: functional; settings: read-out: GI; summary of the method: as §1
A498 = assay: Cytotoxicity against human A498 cells assessed as growth inhibition at 10 uM after 48 hrs by sulphorhodamine B assay; type: functional; settings: A498, 48 h, read-out: GI; summary of the method: as §1
RPMI-8226 = assay: Cytotoxicity against human RPMI8226 cells assessed as growth inhibition at 10 uM after 48 hrs by sulphorhodamine B assay; type: functional; settings: RPMI-8226, 48 h, read-out: GI; summary of the method: as §1
MOLT-4 = assay: Cytotoxicity against human MOLT4 cells assessed as growth inhibition at 10 uM after 48 hrs by sulphorhodamine B assay; type: functional; settings: MOLT-4, 48 h, read-out: GI; summary of the method: as §1
K562 = assay: Cytotoxicity against human K562 cells assessed as growth inhibition at 10 uM after 48 hrs by sulphorhodamine B assay; type: functional; settings: K562, 48 h, read-out: GI; summary of the method: as §1
HL-60(TB) = assay: Cytotoxicity against human HL-60(TB) cells assessed as growth inhibition at 10 uM after 48 hrs by sulphorhodamine B assay; type: functional; settings: HL-60, 48 h, read-out: GI
Summary of the method: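 NCI-60 one-dose primary screen run to the Drug Evaluation Branch protocol. Cells are exposed to a single 10 µM concentration for 48 h continuously, and growth is read by SRB protein assay. Data are reported as percent growth of treated cells, expressed as % growth inhibition.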

SK-OV-3 = assay: Cytotoxicity against human SKOV3 cells assessed as growth inhibition at 10 uM after 48 hrs by sulphorhodamine B assay; type: functional; settings: SK-OV-3, 48 h, read-out: GI; summary of the method: as §1
CCRF-CEM = assay: Cytotoxicity against human CCRF-CEM cells assessed as growth inhibition at 10 uM after 48 hrs by sulphorhodamine B assay; type: functional; settings: read-out: GI; summary of the method: as §1
OVCAR-5 = assay: Cytotoxicity against human OVCAR5 cells assessed as growth inhibition at 10 uM after 48 hrs by sulphorhodamine B assay; type: functional; settings: OVCAR-5, 48 h, read-out: GI; summary of the method: as §1
OVCAR-4 = assay: Cytotoxicity against human OVCAR4 cells assessed as growth inhibition at 10 uM after 48 hrs by sulphorhodamine B assay; type: functional; settings: OVCAR-4, 48 h, read-out: GI; summary of the method: as §1
IGROV-1 = assay: Cytotoxicity against human IGROV1 cells assessed as growth inhibition at 10 uM after 48 hrs by sulphorhodamine B assay; type: functional; settings: IGROV-1, 48 h, read-out: GI; summary of the method: as §1
T47D = assay: Cytotoxicity against human T47D cells assessed as growth inhibition at 10 uM after 48 hrs by sulphorhodamine B assay; type: functional; settings: read-out: GI; summary of the method: as §1
Hs-578T = assay: Cytotoxicity against human Hs578T cells assessed as growth inhibition at 10 uM after 48 hrs by sulphorhodamine B assay; type: functional; settings: read-out: GI; summary of the method: as §1
NCI-H522 = assay: Cytotoxicity against human NCI-H522 cells assessed as growth inhibition at 10 uM after 48 hrs by sulphorhodamine B assay; type: functional; settings: NCI-H522, 48 h, read-out: GI; summary of the method: as §1
HT-29 = assay: Cytotoxicity against human HT-29 cells assessed as growth inhibition at 10 uM after 48 hrs by sulphorhodamine B assay; type: functional; settings: HT-29, 48 h, read-out: GI; summary of the method: as §1
MCF7 = assay: Cytotoxicity against human MCF7 cells assessed as growth inhibition at 10 uM after 48 hrs by sulphorhodamine B assay; type: functional; settings: MCF7, 48 h, read-out: GI; summary of the method: as §1
MDA-MB-435 = assay: Cytotoxicity against human MDA-MB-435 cells assessed as growth inhibition at 10 uM after 48 hrs by sulphorhodamine B assay; type: functional; settings: MDA-MB-435, 48 h, read-out: GI; summary of the method: as §1
HCT-15 = assay: Cytotoxicity against human HCT15 cells assessed as growth inhibition at 10 uM after 48 hrs by sulphorhodamine B assay; type: functional; settings: HCT-15, 48 h, read-out: GI; summary of the method: as §1
HCT-116 = assay: Cytotoxicity against human HCT116 cells assessed as growth inhibition at 10 uM after 48 hrs by sulphorhodamine B assay; type: functional; settings: HCT-116, 48 h, read-out: GI; summary of the method: as §1

For `CC1CCCc2c1nc1[nH]c(=S)nc(N)c1c2-c1ccc(Cl)cc1` (configuration not stated), the inhibition of growth at 10 µM (HOP-92) was under 10%, the inhibition of growth at 10 µM (NCI-H23) was 10.1% and the inhibition of growth at 10 µM [1] was 14.5%. For the same molecule, the inhibition of growth at 10 µM (A549) was under 10%, the IC50 [2] was 0.151 µg/mL (≈ 0.423 µM) and the Activity [3] was “Active”. For the same molecule, the inhibition of growth at 10 µM (NCI/ADR-RES) was under 10%, the inhibition of growth at 10 µM (SNB-75) was 10.2% and the inhibition of growth at 10 µM (U-251) was under 10%. For the same molecule, the inhibition of growth at 10 µM (SNB-19) was 10%, the inhibition of growth at 10 µM (SF-295) was under 10% and the inhibition of growth at 10 µM (DU-145) was under 10%. The inhibition of growth at 10 µM (SF-268) was 18.8%, the inhibition of growth at 10 µM (PC-3) was 56.7% and the inhibition of growth at 10 µM (UACC-62) was 15.8%. For the same molecule, the inhibition of growth at 10 µM (SK-MEL-2) was 11.4%, the inhibition of growth at 10 µM (SK-MEL-5) was 10.3% and the inhibition of growth at 10 µM (M14) was under 10%. For the same molecule, the inhibition of growth at 10 µM (LOX IMVI) was under 10%, the inhibition of growth at 10 µM (UO-31) was under 10% and the inhibition of growth at 10 µM (CAKI-1) was 31.3%. For the same molecule, the inhibition of growth at 10 µM (RXF 393) was under 10%, the inhibition of growth at 10 µM (ACHN) was under 10% and the inhibition of growth at 10 µM (SR) was 25.8%. For the same molecule, the inhibition of growth at 10 µM (A498) was 11.5%, the inhibition of growth at 10 µM (RPMI-8226) was 37% and the inhibition of growth at 10 µM (MOLT-4) was 26.2%. For the same molecule, the inhibition of growth at 10 µM (K562) was 15%, the inhibition of growth at 10 µM (HL-60(TB)) was 10% and the inhibition of growth at 10 µM (SK-OV-3) was under 10%. It also gave an inhibition of growth at 10 µM (CCRF-CEM) of 28.8%, an inhibition of growth at 10 µM (OVCAR-5) of under 10% and an inhibition of growth at 10 µM (OVCAR-4) of under 10%. For the same molecule, the inhibition of growth at 10 µM (IGROV-1) was 10%, the inhibition of growth at 10 µM (T47D) was 15.2% and the inhibition of growth at 10 µM (Hs-578T) was under 10%. For the same molecule, the inhibition of growth at 10 µM (NCI-H522) was 10%, the inhibition of growth at 10 µM (HT-29) was under 10% and the inhibition of growth at 10 µM (MCF7) was 10.4%. The inhibition of growth at 10 µM (MDA-MB-435) was under 10%, the inhibition of growth at 10 µM (HCT-15) was 14.3% and the inhibition of growth at 10 µM (HCT-116) was 10.5%.
